Source: PubChem (Johns Hopkins Ion Channel Center)
In the library only some 3.7% were active in any assay of this set; here they are far more common.
KCNQ1 act: potentiators or activators of KCNQ1 channel, primary screen, cell-based, thallium flux, high-throughput | 0.35% of 310,000 active | B-score at 10 µM | AID 2648, 2010 | CHO-K1 KCNQ1, thallium flux FluxOR fluorescence; hits give high values;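 active means fluorescence ratio B-score, a plate-corrected score, at least three library SD, with initial intensity B-score within 5 SD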
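Test system: CHO-K1 cells stably expressing KCNQ1 / Medium: assay buffer / Also added: depolarizing K+/Tl+ stimulus, K2SO4 and Tl2SO4 each 12.5 mM in 5x stock / Incubation: 90 min dye loading and 20 min compound exposure, both at room temperature / Signal: thallium influx via FluxOR fluorescence, kinetic imaging / Evaluation: B score of baseline-normalized fluorescence ratio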
hERG protect: hERG rescue from dofetilide block, primary screen, cell-based, CHO-hERG, FluxOR thallium flux, dofetilide IC70 | Voltage-gated inwardly rectifying potassium channel KCNH2 (Homo sapiens), Q12809 | dofetilide IC70 present | activation (rescue from dofetilide block), less the hit threshold, % at 10 µM | 0.51% of 310,000 active | AID 1511, 2009;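 active means activation above the mean of controls blocked by dofetilide plus 5 SD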;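 further: thallium influx through hERG after potassium depolarization seen as dye fluorescence rise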
KCNQ1 inh: inhibitors of human KCNQ1 channel, primary screen, cell-based, thallium flux, high-throughput. Potassium voltage-gated channel subfamily KQT member 1 (Homo sapiens), P51787. CHO-K1 KCNQ1, FluxOR thallium flux fluorescence; hits give high values. B-score at 10 µM. 1.3% of 310,000 active;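 active means compounds whose thallium flux B-score, printed positive for inhibition, exceeds three library SD while starting fluorescence stays within three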;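 further: channel opened by potassium depolarization with thallium stimulus after 20 min compound exposure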
KCNK3 block: human KCNK3 channel inhibitors, primary screen, CHO cells, FluxOR thallium flux, B-score; B-score at 10 µM; 0.84% of 340,000 active; Potassium channel subfamily K member 3 (Homo sapiens), O14649; FluxOR fluorescence; hits give low values;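 active means B-score under library mean minus 4 SD, starting fluorescence ratio at most library mean plus 5 SD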;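 further: more negative B-score means stronger inhibition of thallium flux through KCNK3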
KCNK9 inh: KCNK9 potassium channel inhibitors, primary screen, HEK293 cells, thallium flux. FluxOR thallium flux fluorescence; hits give low values. AID 488922, 2010. B-score at 10 µM. Potassium channel subfamily K member 9 (Homo sapiens), Q9NPC2. 1.2% of 310,000 active;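 active means ratio B-score over 3 SD below the library mean, with starting fluorescence within 5 SD of its mean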;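 further: negative B-score means less thallium flux so channel inhibition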
Kir21 inh: inhibitors of mouse Kir2.1 inward-rectifier potassium channel; Inward rectifier potassium channel 2 (Mus musculus), P35561; HEK293-Kir2.1, FluxOR thallium flux fluorescence; hits give low values; B-score at 10 µM; 0.85% of 310,000 active;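 active means fluorescence ratio B-score at or below minus 3 SD of library scores, with starting-brightness B-score within 2 SD, cut at about -4.2 in these data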;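 further: channel flux triggered by added potassium and thallium sulfate stimulus; B-score of peak minus minimum fluorescence over baseline after thallium stimulus; more negative B-score means stronger Kir2.1 block with less thallium influx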
Target sequence (P35561 whole entry, looked up): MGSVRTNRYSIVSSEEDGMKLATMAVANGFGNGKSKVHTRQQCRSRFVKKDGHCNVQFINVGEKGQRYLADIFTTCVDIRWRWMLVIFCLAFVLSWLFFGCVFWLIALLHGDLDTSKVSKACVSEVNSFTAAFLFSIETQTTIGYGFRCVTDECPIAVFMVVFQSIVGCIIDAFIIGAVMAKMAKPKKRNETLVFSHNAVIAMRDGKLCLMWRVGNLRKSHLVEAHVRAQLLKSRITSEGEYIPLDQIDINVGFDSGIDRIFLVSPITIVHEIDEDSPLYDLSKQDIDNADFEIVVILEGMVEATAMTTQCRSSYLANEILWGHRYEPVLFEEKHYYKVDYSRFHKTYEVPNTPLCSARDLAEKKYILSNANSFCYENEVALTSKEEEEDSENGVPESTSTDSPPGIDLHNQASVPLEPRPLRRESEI
The depositor's hits bear a star; i = inactive; . = not tested or not shown.

SMILES	KCNQ1 act	hERG protect	KCNQ1 inh	KCNK3 block	KCNK9 inh	Kir21 inh
CC(C)CC(=O)NC(=S)Nc1nc(-c2ccccc2)cs1	9*	0	i	i	i	0.23
O=C(Nc1cccc(NC(=O)c2cccs2)c1)c1ccc(F)cc1	i	-4	i	i	-7.4*	1
O=c1[nH]c(C2CCCN(S(=O)(=O)c3ccccc3)C2)nc2c1nnn2Cc1ccc(OC(F)(F)F)cc1 (centres undefined)	i	-5	i	i	i	-0.8
COc1ccc(C(=O)OCC(=O)N2CCCC2=O)c(OC)c1	i	-7	i	i	i	0.12
O=[N+]([O-])c1cc(-c2nnc(Nc3ccccc3)c3ccccc23)ccc1N1CCOCC1	i	-3	i	i	i	1
CN1CCN(c2ccccc2NC(=O)c2ccc(-c3ccccc3)cc2)CC1	i	-14	i	-8.8*	i	-1.8
O=C(N/N=C/c1c(O)ccc2ccccc12)c1ccc(Br)o1	i	-15	6*	i	i	0.55
O=[N+]([O-])c1ccc(O)c(/C=N/n2c(CO)nc3ccccc32)c1	i	-9	i	i	i	0.66
CCCCn1c(N)c(N(CCOC)C(=O)c2ccc3c(c2)C(=O)N(c2cc(C)ccc2C)C3=O)c(=O)[nH]c1=O	i	-9	i	i	i	1.2
O=[N+]([O-])c1ccccc1S(=O)(=O)c1ccccc1[N+](=O)[O-]	i	-9	i	i	i	1.6
CCOc1ccc(C2(C)NC(=O)N(CCN(C)C)C2=O)cc1 (centres undefined)	i	2	i	i	i	0.71
CC(C)CC(=O)NC(=S)Nc1nc(-c2cccc3ccccc23)cs1	34*	0	i	i	i	-0.17
CCCCCCc1cc2cc(-c3nnc(-c4ccccc4O)o3)c(=O)oc2cc1O	i	4	i	i	i	-1.9
CC1Cc2cc(S(=O)(=O)N3CCC(C(=O)N(C)Cc4ccco4)CC3)ccc2N1C(=O)C1CCC1 (centres undefined)	i	-10	i	i	i	-0.19
CCN1CCc2c(sc(NC(=O)c3ccc4ccccc4c3)c2C(N)=O)C1	i	-29	i	i	-6.8*	-2.4
Cc1cccc(N(CC(=O)NCc2ccco2)C(=O)CCC(=O)Nc2nccs2)c1	i	-5	i	i	i	-0.01
O=C(CSCc1cccc(Cl)c1)NCc1ccc2c(c1)OCO2	i	-11	i	i	i	-1
O=C(Nc1c(F)cccc1F)c1ccc2c(c1)CCN2S(=O)(=O)c1ccccc1	i	-6	i	i	i	0.22
O=C(CSc1ccccc1)NCC(c1ccco1)N1CCCCC1 (centres undefined)	.	.	.	i	.	.
COc1cc(Cl)ccc1OCc1cc(C(=O)N(C)CC2CCCCO2)no1 (centres undefined)	i	-8	i	i	i	-4.5*
CC(C)CN(C(=O)COC(=O)CCCc1c[nH]c2ccccc12)c1c(N)n(Cc2ccccc2)c(=O)[nH]c1=O	i	-5	i	i	i	-1.7
CCOC(=O)C1=C(C)NC(C)=C(C(=O)OCC)C1c1ccccc1/C=C/C(=O)OC(C)(C)C	i	-10	8*	.	i	0.27
COc1ccc(CNc2nc3ccccc3n2CCN2CCCCC2)cc1	i	-11	i	i	i	-2.3
CCOC(=O)c1sc(=S)n(C)c1NC(=O)c1ccc(C(C)(C)C)cc1	i	-10	11*	i	i	0.6
CCCCNC(=O)c1cc2nc3c(c(C(F)(F)F)n2n1)CCc1ccccc1-3	i	-1	i	i	i	-0.46
SMILES	KCNQ1 act	hERG protect	KCNQ1 inh	KCNK3 block	KCNK9 inh	Kir21 inh
O=C(CSc1ccc([N+](=O)[O-])cc1)c1ccccc1	.	.	.	i	.	.
CCOC(=O)c1[nH]c2ccccc2c1NC(=O)C1CCCCC1	i	4.8*	i	i	i	0.47
COc1ccccc1NS(=O)(=O)c1cc(C)ccc1C	i	-9	i	i	i	-4.6*
CCOC(=O)c1c(C)n(-c2ccc(C)cc2)c2ccc(OCC(O)CNCC3CCCO3)cc12 (centres undefined)	i	-42	7*	i	i	-3.1
Cc1cc(NC(=O)/C(C#N)=C\c2ccc(-c3ccc(SC(F)F)cc3)o2)n(-c2ccccc2)n1	.	.	.	i	.	.
CC1CCN(CCCCOc2ccc(C(=O)c3ccccc3)cc2)CC1	i	-5	i	i	i	-5.5*
O=C(c1cc(-c2cccnc2)nc2ccccc12)N1CCN(S(=O)(=O)c2ccc(Cl)s2)CC1	.	.	.	i	.	.
CC1CCCCN1C(=O)CCC(=O)Nc1nnc(C2CCCCC2)s1 (centres undefined)	i	-6	i	i	-6.9*	-1.2
CCOC(=O)CSC1=NC(=O)/C(=C\c2ccc(Cl)cc2)S1	i	-12	6*	i	i	0.71
Cc1cc2c(NC(=O)Nc3ccccc3)cccc2nn1	i	-3	i	i	i	0.76
CCN1C(=O)[C@H]2[C@@H](c3ccc(C)cc3)N3C(=O)N(c4ccc(C)cc4)C(=O)[C@@]3(CC)[C@H]2C1=O	i	-8	i	i	i	-0.01
COc1cc(CNc2ncc(-c3ccc(Cl)cc3)n2C)cc(OC)c1OC	i	-6	i	i	i	0.6
O=C(N/N=C/c1cn(-c2ccccc2)nc1-c1cccnc1)c1ccc(F)cc1	i	-10	i	i	i	-1.8
Cc1cc(C)nc(Sc2c(C)n[nH]c2C)n1	i	5.1*	i	i	i	-1.7
CCOC(=O)CSc1ncc(-c2ccc([N+](=O)[O-])cc2)[nH]1	i	-6	i	i	i	-0.87
O=C(COc1ccc2ccccc2c1Br)Nc1cccnc1	i	23*	i	i	i	0.12
COc1ccc(/C(N)=N/OC(=O)CC2CCCCC2)cc1	i	-6	i	i	i	1.2
CCOc1ccc(-n2cc(-c3ccccc3)c3c(=S)nc[nH]c32)cc1	39*	-2	i	i	i	0.67
COc1ccc(N(C)C(=O)c2ccc3c(Cl)c4c(nc3c2)CCCC4)c(OC)c1	i	-14	i	i	i	1
CCn1c2ccccc2c2cc(Nc3cc(C)nc4ncnn34)ccc21	i	-23	i	i	i	-7.6*
